A short description of data set [1]: Selectivity index, ratio of CC50 for human HepG2 cells to EC50 for metronidazole sensitive Giardia lamblia WB trophozoites.
Data set [2] is described as follows: Selectivity index, ratio of CC50 for HEK293 cells to EC50 for metronidazole sensitive Giardia lamblia WB trophozoites.
The subject of data set [3] is Entamoeba histolytica. Description: Potency index, ratio of metronidazole EC50 to compound EC50 for metronidazole sensitive Entamoeba histolytica HM-1:IMSS trophozoites. It is filed as functional.
Data set [4] has as its system Giardia intestinalis. Briefly: Potency index, ratio of metronidazole EC50 to compound EC50 for metronidazole sensitive Giardia lamblia WB trophozoites. Type of data set: functional, Giardia duodenalis.
Data set [5] deals with Giardia intestinalis. Briefly: Potency index, ratio of metronidazole EC50 to compound EC50 for metronidazole resistant Giardia lamblia 713M3 trophozoites. It is filed as functional, Giardia duodenalis.
A short description of data set [6]: Metabolic stability in human liver microsomes assessed as compound remaining at 5 uM after 2 hrs in presence of NADPH by LC/MS/MS analysis. The conditions noted are these: read-out: Stability. Type of data set: ADME. A general note: Liver microsomes are a subcellular fraction often used to study metabolism.
Data set [7] can be described thus: Protein binding in human plasma at 5 uM after 30 min by ultrafiltration method. The conditions noted are these: 0.5 h. It is filed as ADME, cell-free.
For data set [8], the system named is Giardia intestinalis. Description: Antiparasitic activity against metronidazole sensitive Giardia lamblia WB trophozoites assessed as morphological alterations at 3 times EC50 after 48 hrs under anaerobic conditions by phase contrast microscopic analysis. Type of data set: functional. The conditions noted are these: Giardia duodenalis.
The subject of data set [9] is Entamoeba histolytica. Briefly: Antiparasitic activity against metronidazole sensitive Entamoeba histolytica HM-1:IMSS trophozoites after 24 to 48 hrs under anaerobic conditions by Celltiter-Glo assay. Type of data set: functional. The procedure, abridged:
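Axenic log-phase trophozoites in TYI-S-33 with penicillin and streptomycin, 5000 parasites per well. Tested over a final 8-point three-fold series, 0.01–25 μM. Incubated 24–48 h at 37 °C in anaerobe gas pouches. Viable cells measured by ATP bioluminescence (CellTiter-Glo) in triplicate to give EC50.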
(ATP-based viability assays read luminescence as a measure of living cells.)

A short description of data set [10]: Antiparasitic activity against metronidazole sensitive Clostridium difficile 630 ATCC BAA-1382 after 24 hrs by broth microdilution method. Type of data set: functional, Clostridioides difficile 630. The conditions noted are these: Clostridioides difficile, ATCC BAA-1382, 24 h. An outline of the steps: (§1)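 C. difficile 630 and NAP1/027 grown anaerobically overnight in BHIS at 37 °C, diluted 40-fold, grown ~4.5 h to mid-log (OD600 0.4–0.6). Final inoculum 5 × 10^5 CFU/mL in BHIS against two-fold dilutions, 64 to 0.03 μg/mL, 3% maximum DMSO, in pre-reduced plates (5% H2, 10% CO2, 85% N2). Incubated 24 h at 37 °C. MIC is the lowest concentration without visible growth. Median of replicates reported.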
On the technique in general: Dilution methods test growth across graded concentrations, often in twofold steps.

For another data set, the system named is Clostridioides difficile. Description: Antiparasitic activity against Clostridium difficile NAP1/027 ATCC BAA-1803 after 24 hrs by broth microdilution method. It is filed as functional. The following applies: NAP1/027 ATCC BAA-1803, 24 h. An outline of the steps:
as §1

Data set [11] can be described thus: Cytotoxicity against HEK293 cells assessed as cell growth inhibition after 24 hrs by resazurin assay. Type of data set: toxicity, cell-based. The conditions noted are these: human. The procedure, abridged: (§2)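 HEK293 (3000/well) and HepG2 (5000/well) cells cultured 24 h in DMEM with 10% FBS at 37 °C, 5% CO2. Compound dilution series added, top concentration 100 μM, 0.5% final DMSO, for 24 h. Then 5 μM resazurin added for 2 h at 37 °C. 1% Triton X-100 served as the lysis control.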

Data set [12] can be described thus: Cytotoxicity against human HepG2 cells assessed as cell growth inhibition after 24 hrs by resazurin assay. It is filed as toxicity, cell-based. An outline of the steps: as §2

The MIC is the least concentration at which growth counts as inhibited. Read a low MIC as a more susceptible organism. One may read the CC50 as the concentration at which the toxic effect on the cells reaches its halfway point.

Calls of active or inactive are those of the source. The rule behind the calls is not given here. Bounds are passed on as bounds.

As to `Cn1c([N+](=O)[O-])cnc1C(=O)NC1CC1`, the “Ratio CC50/EC50” value in [1] and in data set [2] was more than 29 in each case.
As for `O=C(NC1CC1)c1ncc([N+](=O)[O-])[nH]1`, the “Ratio CC50/EC50” value in data set [1] and in [2] was more than 20 each time.
On to `CN(C)C(=O)c1nc([N+](=O)[O-])cn1Cc1ccc(OC(F)(F)F)cc1`, for which the “Ratio CC50/EC50” value in [1] and in [2] was more than 37 throughout.
Take `O=C(NC1CCCCC1)c1ncc([N+](=O)[O-])[nH]1`: the “Ratio CC50/EC50” value in data set [1] and in data set [2] was more than 167 throughout. For the same molecule, in the data set with Entamoeba histolytica [3], the “Ratio EC50” value was 2 - 3.
Consider `O=C(NO)c1nc([N+](=O)[O-])cn1Cc1ccc(OC(F)(F)F)cc1`, for which the “Ratio CC50/EC50” value in [1] was more than 20.
Consider `Cn1c([N+](=O)[O-])cnc1C(=O)NCc1ccccn1`, for which the “Ratio CC50/EC50” value in [1] and in data set [2] was more than 63 throughout. Besides, the “Ratio EC50” value in the data set on Giardia intestinalis [4] was 4; in the data set with Giardia intestinalis [5], 3 - 12.
Consider `Cc1ncc([N+](=O)[O-])n1CCO` [METRONIDAZOLE], for which the remaining at 2 h, 5 µM in data set [6] is 100%.
With `CN(C)C(=O)c1ncc([N+](=O)[O-])[nH]1`, the “Ratio CC50/EC50” value in [1] and in [2] was more than 12 each time. The “Ratio EC50” value in the data set on Entamoeba histolytica [3] is given as 2 - 3.
Turning to `O=C(NCc1ccc(OC(F)(F)F)cc1)c1ncc([N+](=O)[O-])[nH]1`, the “Ratio CC50/EC50” value in data set [2] is more than 500.
Consider `CCOC(=O)c1nc([N+](=O)[O-])cn1Cc1ccc(OC(F)(F)F)cc1`, for which the “Ratio CC50/EC50” value in data set [1] and in [2] was more than 17 in each case.
As for `O=C(NCc1ccc(F)cc1)c1ncc([N+](=O)[O-])[nH]1`, the remaining at 2 h, 5 µM in data set [6] was determined as 94%. In data set [7], this molecule had a PPB of more than 99%. For the same molecule, the “Ratio CC50/EC50” value in data set [1] and in [2] was more than 250 each time. The result with Giardia intestinalis [8] was Active.
On to `Cn1c([N+](=O)[O-])cnc1C(=O)N1CCOCC1`, for which the remaining at 2 h, 5 µM in data set [6] is 97%. Besides, the “Ratio CC50/EC50” value in [1] and in data set [2] was more than 63 each time. In the data set on Giardia intestinalis [4], the “Ratio EC50” value was 4.
On to `CC(NC(=O)c1ncc([N+](=O)[O-])[nH]1)c1ccc(F)cc1` (stereo unspecified), for which the “Ratio CC50/EC50” value in data set [1] and in [2] was more than 250 in each case. Moreover, in the data set on Entamoeba histolytica [3], the “Ratio EC50” value is given as 2 - 3.
Regarding `NC(=O)c1nc([N+](=O)[O-])cn1CC1CC1`, the EC50 was more than 50 µM in the data set on Entamoeba histolytica [9] (read-out: EC50) and more than 50.1 µM in the data set on Entamoeba histolytica [9] (read-out: pEC50 (converted)). The MIC (in data set [10]; against Clostridioides difficile) was more than 64 µg/mL each time. For the same molecule, the half-maximal cytotoxic concentration (CC50) at 24 h in [11] and in data set [12] was more than 100 µM each time.
In the case of `CNC(=O)c1ncc([N+](=O)[O-])[nH]1`, the “Ratio CC50/EC50” value in data set [1] and in [2] was more than 10 each time.
For the molecule `NC(=O)c1nc([N+](=O)[O-])cn1Cc1ccc(OC(F)(F)F)cc1`, the “Ratio CC50/EC50” value in [1] and in data set [2] was more than 22 in each case.
With `Cn1c([N+](=O)[O-])cnc1C(=O)NC1CCCCC1`, the “Ratio CC50/EC50” value in data set [1] and in data set [2] was more than 20 throughout. For the same molecule, the “Ratio EC50” value in the data set on Giardia intestinalis [5] is reported as 3 - 12.
For the molecule `CN(C)C(=O)c1ncc([N+](=O)[O-])n1C`, the “Ratio CC50/EC50” value in [1] and in [2] was more than 42 each time.
On to `O=C(c1ncc([N+](=O)[O-])[nH]1)N1CCCC1`, for which the “Ratio CC50/EC50” value in data set [1] and in data set [2] was more than 29 each time.
On to `O=C(NCc1ccccn1)c1ncc([N+](=O)[O-])[nH]1`, for which the “Ratio CC50/EC50” value in data set [1] and in [2] was more than 14 in each case.
Turning to `Cn1c([N+](=O)[O-])cnc1C(=O)NCc1ccc(F)cc1`, in data set [6], the remaining at 2 h, 5 µM was 88%. For the same molecule, the “Ratio CC50/EC50” value in [1] and in data set [2] was more than 29 in each case.
As to `Cc1ccc(CCNC(=O)c2ncc([N+](=O)[O-])[nH]2)cc1`, the “Ratio CC50/EC50” value in data set [1] and in [2] was more than 1000 in each case. Also, in the data set with Entamoeba histolytica [3], the “Ratio EC50” value was 2 - 3.
As to `O=C(c1ncc([N+](=O)[O-])[nH]1)N1CCOCC1`, the remaining at 2 h, 5 µM in [6] stood at 100%. Besides, the “Ratio CC50/EC50” value in [1] and in data set [2] was more than 11 in each case.
Regarding `CNC(=O)c1nc([N+](=O)[O-])cn1Cc1ccc(OC(F)(F)F)cc1`, the “Ratio CC50/EC50” value in [1] and in [2] was more than 29 in each case.
As to `O=C(NCc1cccc(OC(F)(F)F)c1)c1ncc([N+](=O)[O-])[nH]1`, the “Ratio CC50/EC50” value in data set [1] and in [2] was more than 500 each time.
For `CN(CCO)C(=O)c1ncc([N+](=O)[O-])[nH]1`, the “Ratio CC50/EC50” value in data set [1] and in [2] was more than 4 throughout.
In the case of `NNC(=O)c1nc([N+](=O)[O-])cn1Cc1ccc(OC(F)(F)F)cc1`, the “Ratio CC50/EC50” value in data set [1] and in [2] was more than 13 throughout.
As to `NC(=O)c1nc([N+](=O)[O-])cn1Cc1cccc(OC(F)(F)F)c1`, the “Ratio CC50/EC50” value in data set [1] and in data set [2] was more than 12 throughout.
As to `Cn1c([N+](=O)[O-])cnc1C(=O)N1CCCC1`, the “Ratio CC50/EC50” value in data set [1] and in [2] was more than 34 each time. Moreover, the “Ratio EC50” value in the data set with Giardia intestinalis [5] is given as 3 - 12.
Consider `CC(NC(=O)c1ncc([N+](=O)[O-])n1C)c1ccc(F)cc1` (stereo unspecified), for which the “Ratio CC50/EC50” value in data set [1] and in data set [2] was more than 34 throughout. For the same molecule, the “Ratio EC50” value with Giardia intestinalis [5] is recorded as 3 - 12.
As to `Cc1ccc(CCNC(=O)c2ncc([N+](=O)[O-])n2C)cc1`, the “Ratio CC50/EC50” value in data set [1] and in [2] was more than 36 throughout.
Regarding `NC(=O)c1nc([N+](=O)[O-])cn1Cc1ccccn1`, the “Ratio CC50/EC50” value in data set [1] and in [2] was more than 3.7 each time.

The record behind these values is ChEMBL document CHEMBL3856206, “Nitroimidazole carboxamides as antiparasitic agents targeting Giardia lamblia, Entamoeba histolytica and Trichomonas vaginalis” (Eur J Med Chem, 2016).
